Hits are enriched below; roughly 1.7% of the tested compounds scored in any of these assays.
STEP inh: STEP phosphatase inhibitors, primary screen, biochemical, fluorescence intensity, uHTS | recombinant STEP, OMFP fluorogenic substrate | inhibition, % at 20 µM | 360,000 compounds, 0.25% hits | AID 588621, 2011;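 active = inhibition at 20 µM, scaled per plate between control wells, above about 37%, limit read from the data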;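 note: 0% = DMSO with enzyme and substrate and 100% = substrate only without enzyme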
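Assay system: isolated STEP enzyme. Buffer or medium: pH 6.0 Bis-Tris with DTT and Tween 20. Also added: fluorogenic phosphatase substrate OMFP at 25 µM final. Dosing: 20 µM, 1% DMSO. Timing: 20 min reaction, room temperature, in the dark. Measured by: fluorescence intensity, excitation 480 nm, emission 540 nm. Evaluation: normalized % inhibition.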
DNMT1 inh: human DNMT1 methyltransferase inhibitors, primary screen, biochemical, molecular beacon, fluorescence, HinP1I cleavage, uHTS; DNA (cytosine-5)-methyltransferase 1 (Homo sapiens), P26358; inhibition (reported as % activation of signal), % at 10 µM; 360,000 compounds, 0.83% hits; AID 588458, 2011; in the data active = inhibition above about 50%
Scp-1 inhibitor: Scp-1 phosphatase inhibitors, primary screen, biochemical, colorimetric, uHTS | Carboxy-terminal domain RNA polymerase II polypeptide A small phosphatase 1 (Homo … | Recombinant Scp1, phosphopeptide, malachite green phosphate absorbance | inhibition, % at 20 µM | 340,000 compounds, 0.88% hits | AID 493091, 2011;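 active = inhibition above about 50% at 20 µM, limit read from the data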;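 note: plate controls were DMSO wells with enzyme for no effect and wells lacking enzyme for full effect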
Target sequence (Q9GZU7 76-261 limits assumed): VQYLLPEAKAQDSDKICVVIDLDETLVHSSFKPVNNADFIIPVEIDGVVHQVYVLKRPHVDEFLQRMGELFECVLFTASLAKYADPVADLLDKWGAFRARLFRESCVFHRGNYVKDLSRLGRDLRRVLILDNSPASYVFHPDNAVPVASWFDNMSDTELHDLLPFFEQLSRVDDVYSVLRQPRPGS
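Assay system: SCP-1 catalytic fragment, aa 76-261 | Buffer or medium: Tris acetate buffer pH 5.5 with MgCl2 and Tween-20 | Compound: One concentration, 20 µM, with 1.0% DMSO | Also added: Phospho 17-mer peptide substrate | Signal: Absorbance at 630 nm | Incubation: 45 min enzyme reaction at room temperature | Measure: % inhibition of SCP-1 phosphate liberation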
SUMO1 PPI mod: modulators of SUMO1 protein-protein interactions, primary screen, biochemical, uHTS; SUMO1 binding to a labelled peptide, TR-FRET, 1 h; AID 602429, 2012; 360,000 compounds, 0.33% hits; Small ubiquitin-related modifier 1 (Homo sapiens), P63165; inhibition, % at 20 µM; in the data active = inhibition above about 37%
Target sequence (P63165 whole entry, looked up): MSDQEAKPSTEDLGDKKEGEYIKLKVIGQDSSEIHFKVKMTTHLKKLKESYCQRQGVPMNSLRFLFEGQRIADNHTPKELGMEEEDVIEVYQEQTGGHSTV
LMPTP block: LMPTP phosphatase inhibitors, primary screen, biochemical, fluorescence intensity, uHTS | 360,000 compounds, 0.22% hits | AID 651560, 2012 | Low molecular weight phosphotyrosine protein phosphatase (Homo sapiens), P24666 | recombinant LMPTP-A, OMFP fluorogenic substrate | inhibition, % at 20 µM;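 active = compounds that cut the enzyme signal by at least half of the control window in the single-dose screen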;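 note: plate controls were DMSO wells with enzyme plus substrate for no effect and substrate without enzyme for full effect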
Target sequence (P24666 whole entry, looked up): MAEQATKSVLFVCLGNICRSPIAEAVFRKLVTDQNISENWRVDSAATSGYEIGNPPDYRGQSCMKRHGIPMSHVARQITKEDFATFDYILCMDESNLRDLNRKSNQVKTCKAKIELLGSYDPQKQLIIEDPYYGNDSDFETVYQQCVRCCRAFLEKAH
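Material: LMPTP-A; amount: 0.625 nM enzyme; doses: single 20 µM dose; times: reaction 50 min, room temperature, dark; technique: fluorescence intensity of OMFP turnover product; benchmarks: no-enzyme and uninhibited controls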
Scp-1 conf: Scp-1 phosphatase inhibitors, retest, confirmation, biochemical, colorimetric, single concentration; 2,500 compounds, 61% hits; shares compounds with Scp-1 inhibitor; inhibition, % at 20 µM; recombinant SCP-1 catalytic domain, phosphate release, malachite green absorbance; AID 540281, 2011;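 note: plate controls were DMSO with enzyme for no effect and buffer wells lacking enzyme for full effect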
Scp-1 MG ctr: colorimetric readout interference by compounds, confirmation, artefact control for Scp-1 inhibitor project, biochemical, single concentration. shares compounds with Scp-1 inhibitor. AID 540313, 2011. apparent inhibition (interference), % at 20 µM. Colorimetric interference counterscreen, malachite green absorbance 630 nm. 2,500 tested, under 10 active;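 note: compounds added after enzyme reaction finished so only phosphate colour detection is probed; plate controls were DMSO wells with completed Scp-1 reaction for no effect and substrate wells lacking enzyme for full effect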
Scp1 DSF: Scp-1 binding by thermal shift, confirmation, orthogonal assay for Scp-1 inhibitor project, biophysical, differential scanning fluorimetry | shares compounds with Scp-1 inhibitor | Recombinant SCP1, Sypro Orange thermal shift Tm | thermal shift relative to vanadate control, % at 40 µM | 1,500 compounds, 25% hits;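 active = substances whose mean melting-temperature shift, as a percentage of the reference inhibitor's shift, reaches about 5.3%, limit read from the data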;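 note: 0% = Tm of DMSO wells and 100% = Tm with sodium orthovanadate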
DNMT1 inh conf: DNMT1 methyltransferase inhibitor retest, confirmation, biochemical, molecular beacon, fluorescence, single concentration; 2,300 compounds, 8% hits; shares compounds with DNMT1 inh; DNMT1 molecular beacon HinP1I cleavage; inhibition, % at 10 µM; AID 602385, 2012;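 active = average inhibition of at least 30% in the single-concentration confirmation test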
Beacon interf: beacon fluorescence artifact counter-screen; shares compounds with DNMT1 inh; DNMT1 molecular beacon spectral interference counterscreen, fluorescence 485/520; activation (fluorescence interference), % at 10 µM; 2,300 compounds, 1% hits; AID 602387;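 active = activation of at least 30% at 10 µM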;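 note: DNMT1 catalytic domain with a HinP1I cleavage step and a FAM/dabcyl DNA beacon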
Numbers without * were called inactive; · = no result shown.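 Rule for the calls, unless noted: active = inhibition of at least 30% at 20 µM; inactive = the rest.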

SMILES	STEP inh	DNMT1 inh	Scp-1 inhibitor	SUMO1 PPI mod	LMPTP block	Scp-1 conf	Scp-1 MG ctr	Scp1 DSF	DNMT1 inh conf	Beacon interf
Cc1ccc(C)c(SCC(=O)OCC(=O)c2ccco2)c1	2	81*	60*	3	3	69*	-9	1	3	2
COc1cccc(/C=C2\SC(=S)N(NS(=O)(=O)c3ccccc3)C2=O)c1OC	0	3	-17	-25	-1	·	·	·	·	·
COc1cccc(/C=C(/C#N)c2ccc(F)cc2)c1OCc1cccc(C(=O)O)c1	0	1	16	-8	1	·	·	·	·	·
O=C(CSc1nnc(-c2ccncc2)n1-c1ccc(F)cc1)NC(=O)NCc1ccco1	5	68*	89*	0	7	64*	-8	-3	·	·
O=c1ccn([C@@H]2O[C@H](CO)[C@@H](O)[C@H]2O)c(=O)[nH]1	0	81*	-9	-2	-2	·	·	·	4	5
CCN(CC)C(=O)C(C)OC(=O)COc1ccc(Cl)cc1C (stereo unspecified)	2	14	38	4	-1	·	·	·	·	·
CC1CCN(C(=O)c2cc(-c3ccco3)on2)CC1	-2	-1	-5	0	-1	·	·	·	·	·
C=CCn1c(O)c(N=NC(=O)CNC(=O)/C=C/c2ccco2)c2ccccc21	12	93*	90*	-6	21	48*	-17	5	11	2
CN(CC(=O)Nc1cccc(F)c1)C(=O)c1cccc(-n2cccc2)c1	0	91*	77*	15	8	61*	-13	6.7*	13	0
CC(=O)N(CCCCN1C(=O)c2ccccc2C1=O)c1ccc(C)cc1	3	4	-7	27	-1	·	·	·	·	·
Cc1[nH]c2ccccc2c1/C=C/c1cc[n+](C)cc1	-4	8	34	-85	6	·	·	·	·	·
Cc1ccc2nc(-c3ccccc3)c(-c3ccccc3)nc2c1	2	3	-3	-14	1	·	·	·	·	·
COc1ccc(-c2cc(C(=O)N(C)CC(=O)Nc3cccc(F)c3)c3ccccc3n2)cc1OC	4	0	·	0	1	·	·	·	·	·
O=C(NCCc1ccccc1)c1ccc(S(=O)(=O)N2CCCC2)cc1	0	-3	2	-2	-1	·	·	·	·	·
COc1ccc(C(CC(=O)N2CCCC(C)C2)c2c(OC)cc(OC)c3c(-c4ccccc4)cc(=O)oc23)cc1 (stereo unspecified)	3	89*	58*	8	15	62*	-14	-9	1	-5
O=C(O)CC(NCc1ccco1)C(=O)OCCc1ccccc1 (stereo unspecified)	-2	2	7	0	-3	·	·	·	·	·
O=C(CSc1cccc(C(F)(F)F)c1)Nc1ccc(N2CCOCC2)cc1	2	-3	0	-1	1	·	·	·	·	·
COC(=O)[C@H](C)N1C/C=C\COc2c(Cl)cc(Cl)cc2S1(=O)=O	-1	4	4	6	0	·	·	·	·	·
COc1ccc(Br)cc1/C=N/Nc1ccccn1	-1	1	4	0	-1	·	·	·	·	·
COc1ccccc1/C=c1\sc2nc(-c3ccco3)nn2c1=O	4	106*	69*	26	13	72*	-9	7.8*	4	2
O=C(COC(=O)c1cc(S(=O)(=O)N2CCCC2)ccc1O)Nc1ccc(F)cc1F	1	-1	-6	-3	0	·	·	·	·	·
N#Cc1ccccc1S(=O)(=O)N1CCN(C(=O)c2cc3c(s2)CCC3)CC1	28	56*	98*	10	42	70*	-13	-17	4	1
O=C(CCS(=O)(=O)c1ccc(Br)cc1)Nc1cc(F)ccc1F	7	62*	73*	9	-1	58*	-14	-2	3	4
O=C(N/N=C/c1ccco1)C1CC1	-1	-1	3	-2	0	·	·	·	·	·
CC(C)C[C@@H](CN1C(=O)C(=O)NC[C@@H]1CC(C)C)NC(=O)Cc1ccccc1	1	2	-3	4	0	-8	-8	·	·	·
SMILES	STEP inh	DNMT1 inh	Scp-1 inhibitor	SUMO1 PPI mod	LMPTP block	Scp-1 conf	Scp-1 MG ctr	Scp1 DSF	DNMT1 inh conf	Beacon interf
CCOC(=O)C1=CCN(S(=O)(=O)c2ccccc2C)C1c1ccc(Cl)c(Cl)c1 (stereo unspecified)	-1	-8	·	2	2	·	·	·	·	·
CCOc1cccc(/C=N/NC(=O)C2CCCC2)c1O	4	-1	-7	-3	0	·	·	·	·	·
COc1cc(O)c(C(C)=O)c(CC(=O)O)c1	1	50*	64*	4	1	49*	-12	9.4*	10	-1
COc1ccc(OC)c(S(=O)(=O)N2CCC(NC(=O)c3ccccc3)CC2)c1	-3	0	-10	2	-1	·	·	·	·	·
CN(CC(=O)Nc1c(Cl)cccc1Cl)C(=O)c1cccc(-n2cccc2)c1	1	69*	84*	18	10	48*	-27	1	-1	1
O=C(CCS(=O)(=O)c1ccc(Br)cc1)NCc1cccs1	1	59*	87*	5	-1	68*	-10	-13	3	1
O=C(COC(=O)/C=C/c1ccco1)NCc1ccco1	12	52*	72*	-3	8	82*	5	1	2	4
CCOC(=O)CN1C(=O)S/C(=C\c2ccc(-c3ccc(C(=O)O)c(Cl)c3)o2)C1=O	90*	65*	90*	14	12	59*	-15	12*	3	0

Screening data (PubChem)
